Experimental data as given in publication PMC7117380 (Veterinary Microbiology, 2017).

Columns and labels:
[1] = test system: PRRSV nucleocapsid (N) protein; assay: Western blot of PRRSV nucleocapsid; type: cell-based, porcine reproductive and respiratory syndrome virus; settings: MARC-145 cells; for PRRSV N protein level (western blot), dose response: 6.25–200 μM, 36 h; for PRRSV N protein detection (western blot): 100 μM
[2] = in vitro; type: cell-based; settings: African green monkey
[3] = molecular target: T1, PRRSV 3CLSP (nsp4) (Porcine reproductive and respiratory syndrome virus, UniProt A1E8J1); assay: FRET assay of PRRSV 3CLSP; type: biochemical
T1 sequence (A1E8J1 1780-1983): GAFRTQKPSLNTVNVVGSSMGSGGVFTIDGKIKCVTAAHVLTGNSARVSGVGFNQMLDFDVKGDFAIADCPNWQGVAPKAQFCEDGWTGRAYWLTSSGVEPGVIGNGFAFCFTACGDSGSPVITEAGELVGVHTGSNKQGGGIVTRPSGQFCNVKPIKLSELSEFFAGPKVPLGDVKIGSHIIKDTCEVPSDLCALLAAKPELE

[4] = test system: PEDV (FJZZ strain); assay: TCID50 assay for PEDV replication in Vero cells; type: cell-based, porcine epidemic diarrhea virus
[5] = molecular target: T2, EAV 3CLSP (nsp4) (Equine arteritis virus, UniProt P19811); assay: FRET assay of EAV 3CLSP; type: biochemical; settings: 1 μM substrate, 12.5-500 μM compound
T2 sequence (P19811 1065-1268 limits assumed): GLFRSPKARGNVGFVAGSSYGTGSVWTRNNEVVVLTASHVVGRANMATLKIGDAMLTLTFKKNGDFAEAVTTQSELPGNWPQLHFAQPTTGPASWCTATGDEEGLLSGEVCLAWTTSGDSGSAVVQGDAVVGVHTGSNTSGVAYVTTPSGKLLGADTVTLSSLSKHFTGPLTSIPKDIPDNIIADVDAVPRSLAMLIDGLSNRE

[6] = Cell viability assay; type: cell-based; settings: African green monkey, Vero cells
Summary of the method: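 Confluent Vero cells in DMEM with 10% FBS at 37 °C, 5% CO2 were exposed to test compound at 50–500 μM for 72 h, with 0.1% DMSO as control. Viability was read by CellTiter-Glo luminescence. CC50 was fitted in GraphPad Prism from triplicate experiments (±SD).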

[7] = molecular target: T3, PEDV 3CL protease (nsp5) (Porcine epidemic diarrhea virus, UniProt P0C6Y4); assay: FRET assay of PEDV 3CL protease; type: biochemical
T3 sequence (P0C6Y4 2998-3299 limits assumed): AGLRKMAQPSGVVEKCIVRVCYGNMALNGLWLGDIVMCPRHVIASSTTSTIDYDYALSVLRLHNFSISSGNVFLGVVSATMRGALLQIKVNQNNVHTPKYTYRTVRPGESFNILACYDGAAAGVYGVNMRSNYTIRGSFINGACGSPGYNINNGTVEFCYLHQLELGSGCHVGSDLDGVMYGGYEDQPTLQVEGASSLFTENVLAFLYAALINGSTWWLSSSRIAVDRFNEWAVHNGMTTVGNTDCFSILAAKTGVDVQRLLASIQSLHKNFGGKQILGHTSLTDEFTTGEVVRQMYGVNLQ
Summary of the method: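 The assay used purified PEDV nsp5 (3CL protease) at 0.25 μM final and substrate Dabcyl-YNSTLQ↓AGLRKM-E-Edans at 10 μM. Test compound (6.25–500 μM) was preincubated with enzyme for 20 min at 37 °C, then incubated with substrate for 60 min at 37 °C. Fluorescence was read at ex 340/em 485, minus a no-protease background. Inhibition % came from the 60–0 min RFU change against control, and IC50 from nonlinear regression of triplicate runs.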

[8] = test system: PEDV nucleocapsid (N) protein; assay: Western blot of PEDV nucleocapsid; type: cell-based, porcine epidemic diarrhea virus; settings: Vero cells
[9] = test system: PRRSV (HP-PRRSV WUH3 strain); assay: TCID50 assay for PRRSV replication in MARC-145 cells; type: cell-based, porcine reproductive and respiratory syndrome virus; settings: for Inhibition of PRRSV infection: 100 μM

CC1CCN(c2ncnc3ccccc23)CC1 [Compound 5, 4-(4-methylpiperidin-1-yl)quinazoline]
PRRSV N protein level (western blot), dose response [1]: decreased
CC50 [2]: > 500 µM
viability at 72 h, 500 µM [2]: > 60%
IC50 [3]: 173 µM

Cc1cccc(C)c1C(=O)c1ccc(O)cc1O [Compound 3, (2,4-dihydroxyphenyl)(2,6-dimethylphenyl)methanone]
PRRSV N protein detection (western blot) [1]: no viral N protein was detectable
PRRSV N protein level (western blot), dose response [1]: decreased
PEDV-3CLpro SI values (selectivity index) [4]: ~9.02
CC50 [2]: 483 µM
Protease activity of EAV 3CLSP [5]: inhibited
CC50 at 72 h [6]: > 500 µM
IC50 [3]: 116 µM
IC50 [7]: 23.4 µM
PEDV N protein level (western blot), dose response [8]: decreased
Inhibition of PRRSV infection [9]: strongly inhibited PRRSV infection
PRRSV-3CLpro SI values (selectivity index) ([9]; PRRSV): ~8.5

Cc1ccncc1 [Compound 4, 4-methylpyridine]
Suppression of PRRSV replication (western blot) [1]: did not substantially suppress PRRSV replication
IC50 [3]: 148 µM
IC50 [7]: > 500 µM

Cc1ccc(C(=O)c2ccc(O)cc2O)cc1 [Compound 2, (2,4-dihydroxyphenyl) (4-methylphenyl)methanone]
PRRSV N protein detection (western blot) [1]: no viral N protein was detectable
PRRSV N protein level (western blot), dose response [1]: decreased
CC50 [2]: 480 µM
CC50 at 72 h [6]: > 500 µM
IC50 [3]: 144 µM
IC50 [7]: 37.8 µM
PEDV N protein level (western blot), dose response [8]: decreased
Inhibition of PRRSV infection [9]: strongly inhibited PRRSV infection
